Laboratory results: ChEMBL document CHEMBL5674885, “HIV-1 Vpr counteracts HLTF-mediated restriction of HIV-1 infection in T cells” (Proc Natl Acad Sci U S A, 2019)
Calls of active or inactive are those of the source. The rule behind the calls is not given here.

How the values were obtained:
[1] = Cytotoxicity in human CEM.SS T cells assessed as cell viability level at 200 nM; type: toxicity, cell-based; details: time 7 day, read-out: Activity
[2] = target: T1, Aberrant vpr protein (Human immunodeficiency virus 1) (UniProt Q77YF9); experiment: Modulation of HIV-1 Vpr-dependent enhancement of HIV-1 replication in human CEM.SS T cells assessed as effect on percentages of cell-associated HIV-1 DNA at 200 nM added starting 12 hrs before HIV-1 infection until 7 dpi; type: cell-based; details: time 7.0 day
T1 sequence (whole entry): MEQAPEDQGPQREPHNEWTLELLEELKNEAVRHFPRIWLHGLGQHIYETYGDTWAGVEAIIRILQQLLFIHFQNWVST
Summary of the method: (§1)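 CEM.SS cells held in drug from ~12 h before infection to 7 dpi, infected (1×10⁵ cells) with a DNase-treated, qPCR-normalized 1:1 mix of NL4-3 reporters HIV-1.mRFP.vpr.wt and HIV-1.RFP.vpr.Q8*, combined moi 0.006–0.02. Density was reset on 3 and 5 dpi, and only cultures with <5% RFP⁺ cells at 7 dpi were kept. Share of each virus DNA at 7 dpi came from SYBR qPCR of RFP/mRFP amplicons against plasmid standards; three biological replicates.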

[3] = target: T1, Aberrant vpr protein (Human immunodeficiency virus 1); experiment: Modulation of HIV-1 Vpr-dependent enhancement of HIV-1 replication in human CEM.SS T cells assessed as effect on percentages of cell-associated HIV-1 DNA at 10 uM added starting 12 hrs before HIV-1 infection until 7 dpi; type: cell-based; details: time 7.0 day; summary of the method: as §1
[4] = Cytotoxicity in human CEM.SS T cells assessed as cell viability level at 10 uM; type: toxicity, cell-based; details: time 7 day, read-out: Activity
[5] = target: T1, Aberrant vpr protein (Human immunodeficiency virus 1); experiment: Modulation of HIV-1 Vpr-dependent enhancement of HIV-1 replication in human CEM.SS T cells assessed as effect on percentages of cell-associated HIV-1 DNA at 2 uM added starting 12 hrs before HIV-1 infection until 7 dpi; type: cell-based; details: time 7.0 day; summary of the method: as §1
[6] = Cytotoxicity in human CEM.SS T cells assessed as cell viability level at 2 uM; type: toxicity, cell-based; details: time 7 day, read-out: Activity
[7] = Cytotoxicity in human CEM.SS T cells assessed as cell viability level at 3 uM; type: toxicity, cell-based; details: time 7 day, read-out: Activity
[8] = target: T1, Aberrant vpr protein (Human immunodeficiency virus 1); experiment: Modulation of HIV-1 Vpr-dependent enhancement of HIV-1 replication in human CEM.SS T cells assessed as effect on percentages of cell-associated HIV-1 DNA at 3 uM added starting 12 hrs before HIV-1 infection until 7 dpi; type: cell-based; details: time 7.0 day; summary of the method: as §1
[9] = Cytotoxicity in human CEM.SS T cells assessed as cell viability level at 1 nM; type: toxicity, cell-based; details: time 7 day, read-out: Activity
[10] = target: T1, Aberrant vpr protein (Human immunodeficiency virus 1); experiment: Modulation of HIV-1 Vpr-dependent enhancement of HIV-1 replication in human CEM.SS T cells assessed as effect on percentages of cell-associated HIV-1 DNA at 1 nM added starting 12 hrs before HIV-1 infection until 7 dpi; type: cell-based; details: time 7.0 day; summary of the method: as §1
[11] = Cytotoxicity in human CEM.SS T cells assessed as cell viability level at 0.67 uM; type: toxicity, cell-based; details: time 7 day, read-out: Activity
[12] = target: T1, Aberrant vpr protein (Human immunodeficiency virus 1); experiment: Modulation of HIV-1 Vpr-dependent enhancement of HIV-1 replication in human CEM.SS T cells assessed as effect on percentages of cell-associated HIV-1 DNA at 0.67 uM added starting 12 hrs before HIV-1 infection until 7 dpi; type: cell-based; details: time 7.0 day; summary of the method: as §1
[13] = Cytotoxicity in human CEM.SS T cells assessed as cell viability level at 1 uM; type: toxicity, cell-based; details: time 7 day, read-out: Activity
[14] = target: T1, Aberrant vpr protein (Human immunodeficiency virus 1); experiment: Modulation of HIV-1 Vpr-dependent enhancement of HIV-1 replication in human CEM.SS T cells assessed as effect on percentages of cell-associated HIV-1 DNA at 1 uM added starting 12 hrs before HIV-1 infection until 7 dpi; type: cell-based; details: time 7.0 day; summary of the method: as §1

With `O=C(CCCCCCC(=O)Nc1ccccc1)NO` [VORINOSTAT] the viability at 168 h, 0.2 µM [1] was greater than 80% and the Activity [2] was “inactive”.
For `NC(=O)C1CCCc2c1[nH]c1ccc(Cl)cc21` (centres undefined), the Activity [3] was “inactive” and the viability at 168 h, 10 µM [4] was greater than 80%.
With `CC(C)N(CCCNC(=O)Nc1ccc(C(C)(C)C)cc1)C[C@H]1O[C@@H](n2cc(Br)c3c(N)ncnc32)[C@H](O)[C@@H]1O` the Activity [5] was “inactive” and the viability at 168 h, 2 µM [6] was greater than 80%.
For `CC1=NN(c2ccc(C(=O)O)cc2)C(=O)/C1=C\c1ccc(-c2cc(C)c(C)cc2[N+](=O)[O-])o1`, the viability at 168 h, 3 µM [7] was greater than 80% and the Activity [8] was “inactive”.
For `CC(/C=C/C(=O)NO)=C\[C@@H](C)C(=O)c1ccc(N(C)C)cc1` [TRICHOSTATIN], the viability at 168 h, 0.001 µM [9] was greater than 80% and the Activity [10] was “inactive”.
In the case of `CCCc1cc(C)[nH]c(=O)c1CNC(=O)c1cc(-c2ccnc(N3CCN(C)CC3)c2)cc2c1cnn2C(C)C`, the viability at 168 h, 0.67 µM [11] is reported as greater than 80% and the Activity [12] is reported as “inactive”.
In the case of `COc1cc2c(NC3CCN(C(C)C)CC3)nc(C3CCCCC3)nc2cc1OCCCN1CCCC1`, the viability at 168 h, 1 µM [13] is reported as greater than 80% and the Activity [14] is reported as “inactive”.
